Assay results reported in publication PMC4324687 (Pharmacology Research & Perspectives, 2015).
Where “and” joins values, the source holds several entries; their conditions need not be identical. Equal values may be shown once. Read-outs that look alike come from different tables or passages of the source.

How the values were obtained:
[1] = assay type: in vivo, human
[2] = Pharmacokinetics of 14C-vemurafenib-related material; assay type: in vivo, human; conditions: for Cmax, mean ± SD [CV%]: single oral 960-mg dose
[3] = Metabolic profiling of pooled plasma; assay type: in vivo, human; conditions: for proportion of total chromatographic radioactivity in plasma, overall: over the 48-h interval postdose
[4] = Metabolic profiling of pooled feces; assay type: in vivo, human
[5] = Metabolic profiling of pooled urine; assay type: in vivo, human; conditions: single pool 0–96 h
[6] = system: patients with metastatic melanoma; assay: Safety assessments in patients with metastatic melanoma; assay type: in vivo, human
Outline: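 Seven patients received a single oral 960-mg dose of 14C-labelled test compound on day 15 after ≥8 h fasting. Monitoring ran through the study and a 28-day follow-up and covered adverse events, routine laboratory values, physical examination, vital signs, electrocardiography, dermatology, and head/neck and chest CT. SCC cases were followed until death, consent withdrawal or loss to follow-up. Severity was graded by NCI CTCAE v4.0 and summarised.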

[7] = cited from earlier work
[8] = system: CYP3A4; conditions: human liver microsomes; ref F. Hoffmann-La Roche, data on file; cited from earlier work
[9] = ref F. Hoffmann-La Roche, data on file, cited from earlier work
[10] = dog plasma after oral administration; ref F. Hoffmann-La Roche, data on file; cited from earlier work
[11] = cited from earlier work; remark: listed apart in the source
[12] = within 18 days after dosing, listed as 14C-vemurafenib
[13] = plasma, N=5, listed as 14C-vemurafenib
[14] = laboratory evaluation, of seven patients

SMILES: CCCS(=O)(=O)Nc1ccc(F)c(C(=O)c2c[nH]c3ncc(-c4ccc(Cl)cc4)cc23)c1F [vemurafenib]
- time within which the majority of fecal radioactivity was eliminated ([1]; cumulative excretion in feces): ≤ 264 h
- time within which the majority of urinary radioactivity was eliminated ([1]; cumulative excretion in urine): ≤ 192 h
- radioactivity recovered in feces, mean ± SD ([1]; within 18 days after dosing): Approximately 94%
- radioactivity recovered in feces, range ([1]; within 18 days after dosing): 89.4–97.6%
- radioactivity recovered in urine, mean ([1]; within 18 days after dosing): ≤ 1%
- radioactivity recovered in urine, range ([1]; within 18 days after dosing): 0.56–1.63%
- radioactivity recovered in feces, mean ± SD [1, 12]: 94.1% and 94.1 ± 2.7%
- radioactivity recovered in urine, mean [1, 12]: < 1%
- 14C-vemurafenib-related material recovered from urine and feces, range ([1]; within 18 days after dosing, seven patients): 91.0–98.3%
- Blood/plasma AUC ratio, mean ± SD [CV%] ([2]; N=5): 0.72 ± 0.050 [6.83]
- 14C-vemurafenib-related material that might be bound to the cellular compartment in whole blood ([2]; assuming 40–50% of whole blood is cells): 10–20%
- Tmax, median (minimum–maximum) ([2]; blood, N=5): 4.1 (4–12) ^1 h
- t½ (elimination half-life), mean ± SD [CV%] ([2]; blood, N=5): 84.4 ± 24.6 [29.1] h
- Cmax, mean ± SD [CV%] ([2]; blood, N=5): 5.25 ± 1.71 [32.5] μg eq/mL
- Blood/plasma AUC ratio, range ([2]; human, blood and plasma, oral, 960 mg): 0.69–0.81
- plasma elimination half-life of 14C-vemurafenib-related material, range ([2]; plasma): 51 to 86 h
- Tmax, median (minimum–maximum) ([2]; plasma, N=5): 4.1 (4–12) ^1 h
- t½ (elimination half-life) of 14C-vemurafenib-related material, mean ± SD [CV%] ([2]; plasma, N=5): 71 h
- t½ (elimination half-life) of 14C-vemurafenib-related material, mean ± SD [CV%] [2, 13]: 71.1 ± 15.4 [21.6] h
- Cmax, mean ± SD [CV%] [2, 13]: 7.83 ± 2.28 [29.1] μg eq/mL
- proportion of radioactivity in pooled plasma, mean ± SD ([3]; 4–6 h pool): 99.5 ± 1.4%
- proportion of radioactivity in pooled plasma, mean ± SD ([3]; 12–24 h pool): 95.9 ± 5.5%
- proportion of radioactivity in pooled plasma, mean ± SD ([3]; 36–48 h pool): 96.0 ± 3.8%
- proportion of total chromatographic radioactivity in plasma, overall ([3]; listed as parent compound): 95%
- proportion of total chromatographic radioactivity in plasma, overall ([3]; listed as parent molecule): > 95%
- proportion of radioactivity in feces, mean ([4]; 48–96 h pool): 55.5 ± 20.1%
- % of the total input dose found in pooled feces ([4]; first 48 h): 38%
- proportion of all recovered radioactivity in feces, mean ± SD ([4]; first 48 h pool): 94.2 ± 5.8%
- % of the total radioactive dose found in pooled feces ([4]; within the first 96 h): ~55%
- % of total administered (input radioactive) dose in urine [5]: ~1%
- severity of most adverse events ([6]; NCI CTCAE grade 1 or 2): mild or moderate
- serious adverse events (all grade 3), number of events ([6]; cuSCC, cuSCC and keratoacanthoma, considered related): Three
- elevated low-density lipoprotein cholesterol level [6, 14]: three
- grade 3 lymphopenia [6, 14]: four
- low white blood cell count [6, 14]: three
- changes in electrocardiography or vital signs ([6]; seven patients): No clinically significant changes
- patients with at least one adverse event related to vemurafenib ([6]; seven patients): All patients
- treatment discontinuation because of an adverse event ([6]; seven patients): No patient discontinued treatment
- tolerability ([6]; seven patients, 960 mg twice daily): well-tolerated
- median elimination half-life (population PK modeling) ([7]; continual multiple-dose vemurafenib, ref Genentech, Inc. [2014]): 57 h
- elimination half-life after a single dose ([7]; single dose, ref Ribas et al. [2014]): ~25 h
- primary enzyme responsible for metabolism and formation of hydroxylated metabolites [8]: CYP3A4 was the primary enzyme
- component status of unchanged parent drug in plasma ([9]; rat plasma after oral administration): major component
- route of recovery of vemurafenib-derived radioactivity (parent plus metabolites) ([9]; rats): primarily recovered in feces
- component status of unchanged parent drug in plasma [10]: major component
- maximum tolerated dose and recommended dose for further clinical evaluation ([11]; phase 1 data, ref Flaherty et al. [2010]): 960 mg twice daily
- pharmacokinetics with hand-filled capsules versus tablets ([11]; phase 1 trial PLX06-02, ref phase 1 trial PLX06-02): No differences
